According to ChEMBL document CHEMBL1135734, “Side-chain lactam-bridge conformational constraints differentiate the activities of salmon and human calcitonins and reveal a new design concept for potent calcitonin analogues” (J Med Chem, 2002):
Positions of bridges follow the written chain, without caps; N, C: chain ends. Non-standard residues stand in square brackets, D forms with d. Residues, ends and D or L forms follow the SMILES beside them. Nle = CCCC[C@H](N)C(=O)O; Orn = NCCC[C@H](N)C(=O)O

Key:
Calcitonin receptor [1] = biological target: T1, Calcitonin receptor (Homo sapiens, UniProt P30988); assay: Inhibition of [125I]-salmon calcitonin (sCT) binding to human calcitonin receptor I1 expressed in HEK293 cells; type: cell-based
T1 sequence (P30988 whole entry): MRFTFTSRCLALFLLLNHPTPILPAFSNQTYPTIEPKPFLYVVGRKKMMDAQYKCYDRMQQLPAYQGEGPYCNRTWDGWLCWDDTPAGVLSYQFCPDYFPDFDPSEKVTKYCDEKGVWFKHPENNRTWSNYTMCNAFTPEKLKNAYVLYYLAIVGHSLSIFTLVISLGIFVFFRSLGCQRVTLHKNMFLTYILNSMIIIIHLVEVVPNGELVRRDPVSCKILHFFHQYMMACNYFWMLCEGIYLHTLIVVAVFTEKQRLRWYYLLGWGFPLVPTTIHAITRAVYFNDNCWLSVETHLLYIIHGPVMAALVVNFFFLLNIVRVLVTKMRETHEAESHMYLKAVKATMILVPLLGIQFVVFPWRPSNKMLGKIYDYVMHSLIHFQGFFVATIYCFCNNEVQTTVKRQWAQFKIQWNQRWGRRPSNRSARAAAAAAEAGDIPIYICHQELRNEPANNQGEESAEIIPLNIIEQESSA

Calcitonin receptor [2] = biological target: T2, Calcitonin receptor (Rattus norvegicus, UniProt P32214); assay: Displacement of [125I]-salmon calcitonin (sCT) from calcitonin receptor of rat brain
T2 sequence (P32214 whole entry): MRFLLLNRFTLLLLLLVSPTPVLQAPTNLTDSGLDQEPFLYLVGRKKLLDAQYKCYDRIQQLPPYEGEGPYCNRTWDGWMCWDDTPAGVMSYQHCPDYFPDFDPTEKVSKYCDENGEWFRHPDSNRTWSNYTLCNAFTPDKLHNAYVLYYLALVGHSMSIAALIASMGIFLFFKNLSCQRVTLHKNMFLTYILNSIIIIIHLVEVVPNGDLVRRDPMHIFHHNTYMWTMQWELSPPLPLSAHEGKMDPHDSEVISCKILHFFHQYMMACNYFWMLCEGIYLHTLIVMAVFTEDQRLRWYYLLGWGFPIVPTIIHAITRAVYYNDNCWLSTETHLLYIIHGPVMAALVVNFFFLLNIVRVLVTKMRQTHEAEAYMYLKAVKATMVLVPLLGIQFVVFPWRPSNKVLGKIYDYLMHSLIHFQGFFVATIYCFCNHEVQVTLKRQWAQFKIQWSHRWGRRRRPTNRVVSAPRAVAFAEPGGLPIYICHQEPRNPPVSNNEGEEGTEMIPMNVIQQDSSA
Procedure, shortened: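 Male Sprague–Dawley rat (250–350 g) brain membranes (~0.63 mg protein/tube) were shaken on ice for 30 min with 10 pM final [125I-Tyr22]sCT and competitor in 50 mM Tris-HCl pH 7.4 with 34 μM bacitracin. Tubes were centrifuged and the pellets washed, SDS-solubilized and scintillation counted. Nonspecific binding was taken with 1 μM sCT. IC50 came from probit analysis, and relative affinity set sCT = 100%.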

Structure (SMILES)	Ki (Calcitonin receptor [1]; hek293) [nM]	IC50 (Calcitonin receptor [2]) [nM]	Ki (Calcitonin receptor [1]) [nM]
CC[C@H](C)[C@H](NC(=O)[C@H](C)NC(=O)[C@@H](NC(=O)[C@H](CCC(N)=O)NC(=O)[C@@H]1CCCN1C(=O)[C@H](Cc1ccccc1)NC(=O)[C@@H](NC(=O)[C@H](Cc1c[nH]cn1)NC(=O)[C@@H]1CCCN1C(=O)[C@H](CCCCN)NC(=O)[C@H](CC(N)=O)NC(=O)[C@H](Cc1ccccc1)NC(=O)[C@H](CC(=O)O)NC(=O)[C@H](CCC(N)=O)NC(=O)[C@@H](NC(=O)[C@H](Cc1ccc(O)cc1)NC(=O)[C@@H](NC(=O)CNC(=O)[C@H](CC(C)C)NC(=O)[C@H](CCSC)NC(=O)[C@@H]1CSSC[C@H](N)C(=O)NCC(=O)N[C@@H](CC(N)=O)C(=O)N[C@@H](CC(C)C)C(=O)N[C@@H](CO)C(=O)N[C@@H]([C@@H](C)O)C(=O)N1)[C@@H](C)O)[C@@H](C)O)[C@@H](C)O)[C@@H](C)O)C(=O)NCC(=O)N[C@H](C(=O)NCC(=O)N[C@@H](C)C(=O)N1CCC[C@H]1C(N)=O)C(C)C (H-CGNLSTCMLGTYTQDFNKPHTFPQTAIGVGAP-NH2; disulfide 1-7)	400	> 5000	
CC(C)C[C@H](NC(=O)[C@H](CCCCN)NC(=O)CNC(=O)[C@H](CC(C)C)NC(=O)[C@@H](NC(=O)[C@H](CS)NC(=O)[C@@H](NC(=O)[C@H](CO)NC(=O)[C@H](CC(C)C)NC(=O)[C@H](CC(N)=O)NC(=O)[C@H](CO)NC(=O)[C@@H](N)CS)[C@@H](C)O)C(C)C)C(=O)N[C@@H](CO)C(=O)N[C@@H](CCC(N)=O)C(=O)N[C@@H](CCC(=O)O)C(=O)N[C@@H](CC(C)C)C(=O)N[C@H]1CC(=O)NCCC[C@@H](C(=O)N[C@@H](Cc2ccc(O)cc2)C(=O)N2CCC[C@H]2C(=O)N[C@@H](CCCN=C(N)N)C(=O)N[C@H](C(=O)N[C@@H](CC(N)=O)C(=O)N[C@H](C(=O)NCC(=O)N[C@@H](CO)C(=O)NCC(=O)N[C@H](C(=O)N2CCC[C@H]2C(N)=O)[C@@H](C)O)[C@@H](C)O)[C@@H](C)O)NC(=O)[C@H](Cc2c[nH]cn2)NC(=O)[C@H](CC(C)C)NC(=O)[C@H](CCCCN)NC1=O (H-CSNLSTCVLGKLSQELDKLH[Orn]YPRTNTGSGTP-NH2; lactam 17-21)	0.069	0.249	
CC(C)C[C@H](NC(=O)[C@H](CCCCN)NC(=O)CNC(=O)[C@H](CC(C)C)NC(=O)[C@@H](NC(=O)[C@@H]1CSSC[C@H](N)C(=O)N[C@@H](CO)C(=O)N[C@@H](CC(N)=O)C(=O)N[C@@H](CC(C)C)C(=O)N[C@@H](CO)C(=O)N[C@@H]([C@@H](C)O)C(=O)N1)C(C)C)C(=O)N[C@@H](CO)C(=O)N[C@@H](CCC(N)=O)C(=O)N[C@@H](CCC(=O)O)C(=O)N[C@@H](CC(C)C)C(=O)N[C@@H](Cc1c[nH]cn1)C(=O)N[C@@H](CCCCN)C(=O)N[C@@H](CC(C)C)C(=O)N[C@@H](CCC(N)=O)C(=O)N[C@H](C(=O)N[C@@H](Cc1ccc(O)cc1)C(=O)N1CCC[C@H]1C(=O)N[C@@H](CCCNC(=N)N)C(=O)N[C@H](C(=O)N[C@@H](CC(N)=O)C(=O)N[C@H](C(=O)NCC(=O)N[C@@H](CO)C(=O)NCC(=O)N[C@H](C(=O)N1CCC[C@H]1C(N)=O)[C@@H](C)O)[C@@H](C)O)[C@@H](C)O)[C@@H](C)O		0.377	[…]
CCCC[C@H](NC(=O)[C@H](Cc1c[nH]cn1)NC(=O)[C@H](CC(C)C)NC(=O)[C@H](CCCCN)NC(=O)[C@H](CC(N)=O)NC(=O)[C@H](CC(C)C)NC(=O)[C@H](CCC(=O)O)NC(=O)[C@H](CCC(N)=O)NC(=O)[C@H](CO)NC(=O)[C@H](CC(C)C)NC(=O)[C@H](CCCCN)NC(=O)CNC(=O)[C@H](CC(C)C)NC(=O)[C@@H](NC(=O)[C@@H]1CSSC[C@H](N)C(=O)N[C@@H](CO)C(=O)N[C@@H](CC(N)=O)C(=O)N[C@@H](CC(C)C)C(=O)N[C@@H](CO)C(=O)N[C@@H]([C@@H](C)O)C(=O)N1)C(C)C)C(=O)N[C@@H](Cc1ccc(O)cc1)C(=O)N1CCC[C@H]1C(=O)N[C@@H](CCCN=C(N)N)C(=O)N[C@H](C(=O)N[C@@H](CC(N)=O)C(=O)N[C@H](C(=O)NCC(=O)N[C@@H](CO)C(=O)NCC(=O)N[C@H](C(=O)N1CCC[C@H]1C(N)=O)[C@@H](C)O)[C@@H](C)O)[C@@H](C)O (H-CSNLSTCVLGKLSQELNKLH[Nle]YPRTNTGSGTP-NH2; disulfide 1-7)	0.069	0.408	
CC[C@H](C)[C@H](NC(=O)[C@H](C)NC(=O)[C@@H](NC(=O)[C@H](CCC(N)=O)NC(=O)[C@@H]1CCCN1C(=O)[C@H](Cc1ccccc1)NC(=O)[C@@H](NC(=O)[C@H](Cc1cnc[nH]1)NC(=O)[C@H](Cc1ccccc1)NC(=O)[C@@H]1CCCN1C(=O)[C@H](CC(N)=O)NC(=O)[C@H](Cc1ccccc1)NC(=O)[C@H](CC(=O)O)NC(=O)[C@H](CCC(N)=O)NC(=O)[C@@H](NC(=O)[C@H](Cc1ccc(O)cc1)NC(=O)[C@@H](NC(=O)CNC(=O)[C@H](CC(C)C)NC(=O)[C@H](CCSC)NC(=O)[C@@H]1CSSC[C@H](N)C(=O)NCC(=O)N[C@@H](CC(N)=O)C(=O)N[C@@H](CC(C)C)C(=O)N[C@@H](CO)C(=O)N[C@@H]([C@@H](C)O)C(=O)N1)[C@@H](C)O)[C@@H](C)O)[C@@H](C)O)[C@@H](C)O)C(=O)NCC(=O)N[C@H](C(=O)NCC(=O)N[C@@H](C)C(=O)N1CCC[C@H]1C(N)=O)C(C)C (H-CGNLSTCMLGTYTQDFNPFHTFPQTAIGVGAP-NH2; disulfide 1-7)	1230	1910	
CC[C@H](C)[C@H](NC(=O)[C@H](C)NC(=O)[C@@H](NC(=O)[C@H](CCC(N)=O)NC(=O)[C@@H]1CCCN1C(=O)[C@H](Cc1ccccc1)NC(=O)[C@@H]1CCCNC(=O)C[C@H](NC(=O)[C@H](Cc2ccccc2)NC(=O)[C@H](CC(=O)O)NC(=O)[C@H](CCC(N)=O)NC(=O)[C@@H](NC(=O)[C@H](Cc2ccc(O)cc2)NC(=O)[C@@H](NC(=O)CNC(=O)[C@H](CC(C)C)NC(=O)[C@H](CCSC)NC(=O)[C@H](CS)NC(=O)[C@@H](NC(=O)[C@H](CO)NC(=O)[C@H](CC(C)C)NC(=O)[C@H](CC(N)=O)NC(=O)CNC(=O)[C@@H](N)CS)[C@@H](C)O)[C@@H](C)O)[C@@H](C)O)C(=O)N[C@@H](CCCCN)C(=O)N[C@@H](Cc2ccccc2)C(=O)N[C@@H](Cc2c[nH]cn2)C(=O)N1)[C@@H](C)O)C(=O)NCC(=O)N[C@H](C(=O)NCC(=O)N[C@@H](C)C(=O)N1CCC[C@H]1C(N)=O)C(C)C (H-CGNLSTCMLGTYTQDFDKFH[Orn]FPQTAIGVGAP-NH2; lactam 17-21)		173	
CC[C@H](C)[C@H](NC(=O)[C@H](C)NC(=O)[C@@H](NC(=O)[C@H](CCC(N)=O)NC(=O)[C@@H]1CCCN1C(=O)[C@H](Cc1ccccc1)NC(=O)[C@@H](NC(=O)[C@H](Cc1c[nH]cn1)NC(=O)[C@H](Cc1ccccc1)NC(=O)[C@H](CCCCN)NC(=O)[C@H](CC(N)=O)NC(=O)[C@H](Cc1ccccc1)NC(=O)[C@H](CC(=O)O)NC(=O)[C@H](CCC(N)=O)NC(=O)[C@@H](NC(=O)[C@H](Cc1ccc(O)cc1)NC(=O)[C@@H](NC(=O)CNC(=O)[C@H](CC(C)C)NC(=O)[C@H](CCSC)NC(=O)[C@@H]1CSSC[C@H](N)C(=O)NCC(=O)N[C@@H](CC(N)=O)C(=O)N[C@@H](CC(C)C)C(=O)N[C@@H](CO)C(=O)N[C@@H]([C@@H](C)O)C(=O)N1)[C@@H](C)O)[C@@H](C)O)[C@@H](C)O)[C@@H](C)O)C(=O)NCC(=O)N[C@H](C(=O)NCC(=O)N[C@@H](C)C(=O)N1CCC[C@H]1C(N)=O)C(C)C		2450	
